# An excerpt weighted towards active compounds, which were near 3.8% of everything screened.
# OX1R antag-1: antagonists of human orexin 1 receptor (OX1R); O43613; OX1R-expressing cells, FRET antagonist read-out; inhibition, % at 6.6 µM; 1.8% of 330,000 active; in the data active = inhibition mostly above about 38%, no sharp cut-off; inactive = mostly below about 40%;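 note: 0% = agonist challenge alone and 100% = reference antagonist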
# OX1R antag-2: antagonists of human orexin 1 receptor | O43613 | CHO/OX1R cells, Fluo-8 calcium fluorescence, orexin A | inhibition, % at 5 µM | 0.43% of 330,000 active | AID 434989;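 active = inhibition above its plate's threshold, mean inhibition of all tested compounds on the plate plus 3 SD, cut at about 37% in these data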;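 note: 0% = orexin A challenge wells and 100% = SB-334867-A antagonist wells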
# MPTP block: permeability transition pore inhibition | AID 602449 | isolated mouse mitochondria, Ca2+ swelling absorbance, 30 min | 1.4% of 360,000 active | inhibition, % at 10 µM;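 active = inhibition of 50% or more, scaled per plate between neutral and stimulator controls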;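 note: 0% = DMSO wells given calcium and 100% = 1 mM EGTA wells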
# GPR7 antag: blocks human GPR7 receptor signaling | GPR7-expressing cells, fluorescence antagonist assay | inhibition, % at 4.4 µM | 1.1% of 290,000 active; in the data active = inhibition above about 16%, passing the limit was not always enough;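 note: cells stimulated with the agonist NPW; 0% = agonist with vehicle and 100% = vehicle without agonist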
# Target sequence (P48145 whole entry, looked up): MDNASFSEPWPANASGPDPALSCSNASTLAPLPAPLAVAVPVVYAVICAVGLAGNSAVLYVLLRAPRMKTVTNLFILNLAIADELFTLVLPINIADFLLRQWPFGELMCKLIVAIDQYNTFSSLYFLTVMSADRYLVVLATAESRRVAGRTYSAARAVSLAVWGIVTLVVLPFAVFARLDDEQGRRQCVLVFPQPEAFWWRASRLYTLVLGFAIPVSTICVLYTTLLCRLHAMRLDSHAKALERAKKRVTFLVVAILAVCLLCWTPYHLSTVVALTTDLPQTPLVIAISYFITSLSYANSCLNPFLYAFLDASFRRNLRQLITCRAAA
# CHO parental Ca: signal in parental CHO cells, OX1R antagonist counter-screen; inhibition, % at 5.6 µM; 0.63% of 330,000 active; parental CHO-K1, ATP-induced calcium, Fluo-8 fluorescence;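 active = inhibition above that plate's mean sample inhibition plus 3 SD, cut at about 26% in these data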;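 note: 0% = ATP-challenged DMSO wells and 100% = DMSO wells without ATP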
#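 Assay system: parental CHO cells; Read-out basis: percent inhibition of ATP-evoked calcium rise, normalized to controls; Benchmarks: ATP and no-ATP DMSO wells; Compound dosing: single nominal dose of 5.6 µM per compound; Signal: Fluo-8 calcium dye fluorescence; Also added: ATP as calcium-mobilizing challenge; Repeats: singlicate.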
# Rh123 counter: membrane potential counter-screen of mitochondrial pore inhibitors. inhibition, % at 10 µM. shares compounds with MPTP block. isolated mitochondria, Rhodamine 123 fluorescence. 78% of 5,000 active. AID 624504; in the data active = inhibition above about 22%;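 note: 0% = DMSO vehicle and 100% = positive control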
# MPTP swell DR: MPTP inhibition, dose response swelling confirmation | shares compounds with MPTP block | isolated mitochondria swelling, absorbance | IC50, µM | 58% of 780 active; in the data active = IC50 below about 20 µM
# MPTP cs DR: MPTP inhibitor counter-screen activity, dose response. shares compounds with MPTP block. isolated mitochondria counterscreen, fluorescence read-out. IC50, µM. 49% of 780 active; in the data active = IC50 below about 80 µM
# An asterisk follows results filed as active; i = inactive; . = no result given.
SMILES,OX1R antag-1,OX1R antag-2,MPTP block,GPR7 antag,CHO parental Ca,Rh123 counter,others
O=C(NC(NC(=S)Nc1cccc(Cl)c1)C(Cl)(Cl)Cl)OCc1ccccc1 (configuration not stated),37,-5,91*,-5,25,76*,
CC(=O)c1cccc(S(=O)(=O)Nc2ccc3nc(C)sc3c2)c1,17,0,91*,-2,21,57*,
Cc1c(NC(=O)CN2C(=O)NC(C)(c3ccc(OC(F)F)cc3)C2=O)c(=O)n(-c2ccccc2)n1C (configuration not stated),15,0,0,.,3,.,
Cc1ccc(C)n1-c1ccc(C(=O)NN=C2CCCC2)cc1,11,7,6,0,2,.,
Cc1cc(Oc2ccccc2)nc(SCC(=O)Nc2ccccc2)n1,16,-21,10,1,-3,.,
CSc1ccc(CN2C(=O)C(F)(F)Oc3c(C(C)=O)cccc32)cc1,.,.,74*,.,.,75*,
S=C(NCc1ccco1)Nc1ccc(Cl)c(Cl)c1,14,18,94*,12,4,90*,
CCN(CC)CCOC(=O)/C=C/c1ccccc1OC,18,-26,2,2,-4,.,
CCOc1cc(/C=C(/C#N)c2nc3ccccc3[nH]2)ccc1Oc1ccc([N+](=O)[O-])cn1,25,-5,83*,-5,-8,45*,
Cc1ccc(C)c(Nc2nc3c(S(=O)(=O)c4ccccc4)nnn3c3ccccc23)c1,5,-19,48,2,-14,.,
CCOC(=O)C1=CCN(S(=O)(=O)c2ccccc2Br)C1c1ccccc1 (configuration not stated),.,.,-1,.,.,.,
N#CCc1ccc(NS(=O)(=O)c2ccc(C3CCCCC3)cc2)cc1,17,13,82*,-4,68*,95*,
FC(F)(F)c1ccccc1CN1CCCC(N2CCN(c3ccccc3)CC2)C1 (configuration not stated),-6,-36,2,-16,-20,.,
CN=C1c2c(-c3ccccc3)c3cc(OC)ccc3n2CCN1C,28,-9,68*,7,-1,-5,MPTP swell DR=10*;MPTP cs DR=>80
O=C1CCCN2N=C(SCC(=O)Nc3cccc(Cl)c3)SC2=N1,17,-17,17,6,-6,.,
C(=N\Nc1ccccn1)/c1ccc2c(c1)OCCO2,9,-18,0,-10,2,.,
CCOc1ccc(-c2cnc(NCc3cccc4ccccc34)n2CCOC)cc1,8,20,89*,19,23,97*,
Cc1cc(C)cc(NC(=O)Nc2ccc3c(c2)CCC3)c1,36,1,53*,-15,-8,94*,
CC(=O)CCS(=O)(=O)c1ccc(Oc2ccc(S(=O)(=O)CCC(C)=O)cc2)cc1,7,-13,58*,-6,-17,16,MPTP swell DR=i;MPTP cs DR=59*
Cc1ccc(Nc2cc(C)c3c(O)cccc3n2)cc1C,4,10,72*,6,14,54*,
CCc1ccc(C(=O)NNC(=O)c2c(CC)noc2C)cc1,9,-4,0,.,-8,.,
N#CCCn1nc(-c2ccc([N+](=O)[O-])cc2)cc1Nc1ccccc1NC(=O)C(F)(F)F,10,-9,93*,14,13,91*,
N#CC(=C1C=C(Br)C(=NO)C=C1Cl)c1ccc(Cl)cc1,.,.,83*,.,.,85*,
O=C(NCc1ccncc1)c1ccc(Oc2ccccc2)cc1,38,8,76*,2,3,39*,
CN(CC(=O)Nc1ccc(Cl)c(C(F)(F)F)c1)C(=O)c1cc(=O)c2ccccc2o1,-1,-12,3,.,-7,.,
SMILES,OX1R antag-1,OX1R antag-2,MPTP block,GPR7 antag,CHO parental Ca,Rh123 counter,others
O=C1c2cc(Cl)ccc2OC2(CCNCC2)C12CC(c1ccccc1)=NO2 (configuration not stated),32,-2,71*,.,3,-16,MPTP swell DR=8.9*;MPTP cs DR=>80
Cc1ccc(-n2cc(CNCCc3cscn3)c(-c3ccc(F)cc3)n2)cc1,14,-17,37,6,-26,.,
CN(C)S(=O)(=O)N(CC(=O)N1CCC(Cc2ccccc2)CC1)c1ccccc1,28,-16,-1,-5,-11,.,
CNc1nc2cc([N+](=O)[O-])c([N+](=O)[O-])cc2nc1NC,45,27,105*,21,59*,94*,
Clc1ccc(/C(Cc2nc3ccccc3[nH]2)=N\Nc2ccccc2)cc1,14,-38,86*,-18,-12,70*,
O=C(Cc1ccc([N+](=O)[O-])cc1)Nc1cc(C(F)(F)F)cc(C(F)(F)F)c1,8,0,77*,-18,12,98*,
S=C(NCc1ccco1)Nc1cccc(Cl)c1,7,36,60*,-2,8,73*,
CC1c2[nH]c3ccccc3c2C[C@H]2C(=O)N(CCCN(C)C)CC(=O)N12 (some centres not stated),-10,-6,-1,7,4,.,
CCCCn1c(N)c(N(CC)C(=O)CSCC(=O)Nc2ccc(OC)cc2)c(=O)[nH]c1=O,0,-5,0,.,-1,.,
Cc1cc(C)nc(SCC(=O)Nc2ccnc3ccccc23)n1,44,35,97*,-4,36*,98*,
Cc1ccc(C2C(C#N)=C(N)Oc3cc(C)oc(=O)c32)o1 (configuration not stated),8,-12,0,5,-5,.,
CN(C)CCCN(C(=O)c1ccc(S(=O)(=O)N(C)C2CCCCC2)cc1)c1nc2ccc(F)cc2s1,5,-15,0,19,-21,.,
O=[N+]([O-])c1ccc2[nH]c(=S)sc2c1,.,.,57*,.,.,77*,
Cc1cccnc1NC(=S)Nc1ccc(Cl)c(Cl)c1,7,0,90*,-7,-13,97*,
CC(CN(C)C)CN1c2ccccc2Sc2ccccc21 (configuration not stated),18,-5,77*,.,-10,-11,MPTP swell DR=7.1*;MPTP cs DR=>80
CCSc1nnc(NC(=O)CCN2C(=O)C3CCCCC3C2=O)s1 (configuration not stated),0,6,0,.,-7,.,
COc1ccccc1CNC(=O)CN(c1ccc(C)cc1)S(=O)(=O)c1c(C)n[nH]c1C,19,-14,-1,-4,-18,.,
Cc1cccc(NC(=O)c2cc(-c3cc(C)c(C)cc3O)n[nH]2)c1,-12,-23,0,-19,2,.,
CCN(CC)CCNCc1cc(Br)ccc1OCC(=O)NCc1ccccc1,11,-31,-2,1,-25,.,
CCN(CC)S(=O)(=O)c1cccc(NC(=O)CSc2nc3ccccc3[nH]2)c1,53*,44*,65*,-9,31*,33*,
CN(Cc1ccccc1)C(=O)CN1C(=O)NC(C)(c2ccc(Cl)cc2)C1=O (configuration not stated),7,-17,1,-10,-13,.,
c1ccc(COc2ccc(OCCCCN3CCCCC3)cc2)cc1,4,-8,74*,15,3,-1,MPTP swell DR=6.7*;MPTP cs DR=19*
